Results taken from ChEMBL document CHEMBL4665734, “Optimization of globomycin analogs as novel gram-negative antibiotics” (Bioorg Med Chem Lett, 2020).
Converted amounts (≈) assume the structure as drawn. The source made the active and inactive calls. No cut-off for these calls is given here. Starred links: 1 amine or outer side, 2 acyl side, 3 side chain; linkers in the order of their positions; H or OH if unused. Non-standard residues stand in square brackets, D forms with d. Residues, ends and D or L forms follow the SMILES beside them. *: point of attachment. X1 = CCCCCC[C@@H](OC[C@@H](C)N[*:1])[C@@H](C)C(=O)[*:2]; X9 = CCCCCC[C@@H](OCCN[*:1])[C@@H](C)C(=O)[*:2]; Gly(cHept) = N[C@H](C(=O)O)C1CCCCCC1; aThr = C[C@H](O)[C@H](N)C(=O)O; NMeL = CN[C@@H](CC(C)C)C(=O)O; Chg = N[C@H](C(=O)O)C1CCCCC1; NMeNva = CCC[C@H](NC)C(=O)O; X2 = NC[C@H]1C[C@H](*)C1; Dap = NC[C@H](N)C(=O)O

How the values were obtained:
[1] = Lipophilicity, logD of the compound at pH 7.4; details: buffer, pH 7.4, logD
[2] = Stability of the compound in human plasma assessed as parent compound remaining after 24 hrs; assay type: ADME, cell-free; details: read-out: Stabilty
In short: (§1)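 Test compound incubated for 24 hour in human, rat or mouse plasma. Stability is reported as the percentage of parent compound remaining.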

[3] = Stability of the compound in mouse plasma assessed as parent compound remaining after 24 hrs; assay type: ADME, cell-free; details: read-out: Stabilty; in short: as §1
[4] = Stability of the compound in rat plasma assessed as parent compound remaining after 24 hrs; assay type: ADME, cell-free; details: read-out: Stabilty; in short: as §1
[5] = Protein binding in rat plasma; assay type: ADME, cell-free
[6] = Protein binding in mouse plasma; assay type: ADME, cell-free
[7] = Clearance in rat liver microsomes; assay type: ADME, Microsome
In short: (§2)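 Intrinsic clearance in rat or mouse liver microsomes, expressed in mL/min/kg.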

[8] = Clearance in mouse liver microsomes; assay type: ADME, Microsome; in short: as §2
[9] = Clearance in iv dosed mouse; assay type: ADME, organism-based; details: in vivo
[10] = Half life in iv dosed mouse; assay type: ADME, organism-based; details: in vivo
Escherichia coli [11] = assay: Inhibition of LspA in Escherichia coli CFT073imp4213 harboring outer membrane-permeable mutant assessed as inhibition of bacterial growth
In short: (§3)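 Read-out is the minimum inhibitory concentration, reported in µM.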

Escherichia coli CFT073 = assay: Inhibition of LspA in wild type Escherichia coli CFT073 assessed as inhibition of bacterial growth; in short: as §3
[12] = Growth inhibition of Staphylococcus aureus USA300
Enterobacter cloacae = assay: Inhibition of LspA in Enterobacter cloacae assessed as inhibition of bacterial growth
Klebsiella pneumoniae = assay: Inhibition of LspA in Klebsiella pneumoniae assessed as inhibition of bacterial growth
Pseudomonas aeruginosa = assay: Inhibition of LspA in Pseudomonas aeruginosa assessed as inhibition of bacterial growth
Acinetobacter baumannii = assay: Inhibition of LspA in Acinetobacter baumannii assessed as inhibition of bacterial growth
Jurkat = assay: Cytotoxicity against human Jurkat cells; assay type: cell-based
In short: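 Jurkat cell growth assay. Result reported as antiproliferative EC50.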

[13] = Stability in mouse plasma assessed as esterase-mediated compound hydrolysis by measuring parent compound remaining after 6 hrs; assay type: ADME, cell-free; details: read-out: Stabilty
In short: (§4)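 Test compound incubated for 6 hour in human or mouse plasma. Stability is reported as the percentage of parent compound remaining.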

[14] = Stability of the compound in human plasma assessed as parent compound remaining after 6 hrs; assay type: ADME, cell-free; details: read-out: Stabilty; in short: as §4
[15] = Stability of the compound in mouse plasma assessed as parent compound remaining after 6 hrs; assay type: ADME, cell-free; details: read-out: Stabilty; in short: as §4
Escherichia coli [16] = assay: In vivo inhibition of LspA in Escherichia coli 25922 infected in iv infused mouse neutropenic thigh infection model assessed as reduction in CFU infused for 20 hrs; assay type: functional, organism-based; details: ATCC 25922
In short: (§5)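 Neutropenic mouse thigh model infected with E. coli 25922. Compound given by IV infusion over 20 hour. Average blood concentration was measured during the infusion, and thigh CFU was compared with vehicle-treated animals.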

[17] = Drug concentration in blood of iv dosed mouse infected with Escherichia coli 25922 infused for 20 hrs; assay type: ADME, organism-based; details: read-out: Ct; in short: as §5
[18] = Protein binding in plasma of iv dosed mouse infected with Escherichia coli 25922 assessed as free fraction; assay type: ADME, organism-based
[19] = Unbound drug concentration in plasma of iv dosed mouse infected with Escherichia coli 25922; assay type: ADME, organism-based; details: in vivo
In short: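 Same infected neutropenic mouse thigh model (E. coli 25922, 20 hour IV infusion). Unbound concentration was derived from the average blood concentration and the free fraction in mouse plasma.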

[20] = tested on: Escherichia coli ATCC 25922; assay: Inhibition of LspA in wild type Escherichia coli 25922 assessed as inhibition of bacterial growth; in short: as §3

Row | Compound | logD [1] | remaining at 24 h [2] [%] | remaining at 24 h [3] [%] | remaining at 24 h [4] [%] | CLhep predicted [7] [mL/min/kg] | CLhep predicted [8] [mL/min/kg] | clearance [9] [mL/min/kg] | half-life [10] [h] | MIC (Escherichia coli [11]) [µM] | MIC (Escherichia coli CFT073) [µM] | MIC [12] [µM] | MIC (Enterobacter cloacae) [µM] | MIC (Klebsiella pneumoniae) [µM] | MIC (Pseudomonas aeruginosa) [µM] | MIC (Acinetobacter baumannii) [µM] | EC50 (Jurkat) [µM] | further results
1 | CCCCCC[C@H]1OC(=O)CNC(=O)[C@H]([C@H](C)O)NC(=O)[C@H](CO)NC(=O)[C@H]([C@H](C)CC)NC(=O)[C@H](CC(C)C)N(C)C(=O)[C@@H]1C | 3.1 | 100 | 2 | 1 | 37 | 81 | 286 | 0.3 | 0.25 (≈ 0.164 µg/mL) | 44 (≈ 28.9 µg/mL) | > 100 | 100 (≈ 65.6 µg/mL) | > 100 | > 100 | > 100 | > 50 | Stabilty [5]: Unstable; Stabilty [6]: Unstable; remaining at 6 h [13]: 49%
2 | CCCCCC[C@H]1OCCNC(=O)[C@H]([C@H](C)O)NC(=O)[C@H](CN)NC(=O)[C@H](C2CCCCC2)NC(=O)[C@H](CC(C)C)N(C)C(=O)[C@@H]1C (cyclo([Chg][Dap][aThr][X9][NMeL])) | – | – | – | – | – | – | – | – | 0.14 (≈ 0.0934 µg/mL) | 8.7 (≈ 5.8 µg/mL) | 100 (≈ 66.7 µg/mL) | – | – | – | – | – | remaining at 6 h [14]: 99%; remaining at 6 h [15]: 96%
3 | CCCCCC[C@H]1OC[C@@H](C)NC(=O)[C@H](CO[C@H]2C[C@H](CN)C2)NC(=O)[C@H](CN)NC(=O)[C@H](C2CCCCCC2)NC(=O)[C@H](CCC)N(C)C(=O)[C@@H]1C (cyclo([Dap]S(X2)[X1][NMeNva][Gly(cHept)])) | 1.6 | 98 | 101 | 96 | 20 | 43 | 2.9 | 4 | 0.048 (≈ 0.036 µg/mL) | 3.1 (≈ 2.33 µg/mL) | 50 (≈ 37.5 µg/mL) | 6.3 (≈ 4.73 µg/mL) | 18 (≈ 13.5 µg/mL) | 100 (≈ 75 µg/mL) | 18 (≈ 13.5 µg/mL) | > 100 | fraction unbound ([5]; read-out: PPB (converted)): 0.033; fraction unbound ([6]; read-out: PPB (converted)): 0.011; Activity (Escherichia coli [16]): inactive; concentration at 20 h [17]: 27 µM; fraction unbound [18]: 0.011; Cp(f) [19]: 0.3 µM; MIC [20]: 3.1 µM (≈ 2.33 µg/mL)
